Experimental data reported in ChEMBL document CHEMBL4382258, “Design and Optimization of Sulfone Pyrrolidine Sulfonamide Antagonists of Transient Receptor Potential Vanilloid-4 with in Vivo Activity in a Pulmonary Edema Model” (J Med Chem, 2018).
In brackets after ≈: the same amount, converted by molar mass.

Key:
[1] = Clearance adjusted for unbound fraction in Sprague-Dawley rat at 1 mg/kg, iv administered as 30 mins infusion by LC/MS/MS analysis; type: ADME, organism-based; conditions: in vivo, 0.5 h
[2] = Kinetic aqueous solubility of the compound by chemiluminescence nitrogen detection analysis; conditions: buffer
Cytochrome P450 3A4 [3] = biological target: T1, Cytochrome P450 3A4 (Homo sapiens, UniProt P08684); conditions: 100 µM
[4] = Volume of distribution at steady state in Sprague-Dawley rat at 1 mg/kg, iv or 2 mg/kg, po by LC/MS/MS analysis; type: ADME, organism-based; conditions: in vivo, read-out: Vdss
Cytochrome P450 3A4 [5] = biological target: T1, Cytochrome P450 3A4; assay: Reversible inhibition of CYP3A4 (unknown origin) in presence of NADPH by vivid red substrate-based assay
[6] = Oral bioavailability in Sprague-Dawley rat at 2 mg/kg by LC/MS/MS analysis; type: ADME, organism-based; conditions: in vivo
HepG2 [7] = assay: Induction of phospholipidosis in human HepG2 cells after 72 hrs by fluorescence assay; type: cell-based; conditions: hepg2, 72 h
[8] = Lipophilicity, chromatographic hydrophobicity index of the compound in immobilized artificial membrane
[9] = biological target: Voltage-gated inwardly rectifying potassium channel KCNH2 (Homo sapiens, UniProt Q12809); assay: Inhibition of human ERG expressed in CHO cells by Qpatch assay
[10] = pH 10.5 – pH 7.4
[11] = MRT in Sprague-Dawley rat at 1 mg/kg, iv or 2 mg/kg, po by LC/MS/MS analysis; type: ADME, organism-based; conditions: in vivo
[12] = Clearance in Sprague-Dawley rat at 1 mg/kg, iv administered as 30 mins infusion by LC/MS/MS analysis; type: ADME, organism-based; conditions: in vivo
[13] = biological target: T2, Transient receptor potential cation channel subfamily V member 4 (Homo sapiens, UniProt Q9HBA0); assay: Antagonist activity at human TRPV4 expressed in BHK/AC9 cells assessed as inhibition of GSK634775-induced […] pre-incubated for 10 mins followed by agonist addition by Fluo-4-AM dye-based FLIPR assay; type: cell-based
[14] = biological target: T2, Transient receptor potential cation channel subfamily V member 4; assay: Antagonist activity at human TRPV4 expressed in HEK cells assessed as inhibition of GSK634775-induced […] pre-incubated for 10 mins followed by agonist addition by Fluo-4-AM dye-based FLIPR assay; type: cell-based
Method in brief: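 TRPV4 from human recombinant channels in HEK cells; block of calcium mobilization evoked by agonist GSK634775, read on a fluorescent imaging plate reader; reported potency is an average of repeat determinations.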

HepG2 [15] = assay: Induction of phospholipidosis in human HepG2 cells after 72 hrs by fluorescence assay relative to control; type: cell-based; conditions: hepg2, 72 h
[16] = biological target: T2, Transient receptor potential cation channel subfamily V member 4; assay: Antagonist activity at human TRPV4 expressed in HEK cells assessed as inhibition of GSK634775-induced Ca2+ influx by FLIPR assay; type: cell-based
[17] = biological target: Transient receptor potential cation channel subfamily V member 4 (Rattus norvegicus, UniProt Q9ERZ8); assay: Antagonist activity at rat TRPV4 expressed in BHK/AC9 cells assessed as inhibition of GSK634775-induced […] pre-incubated for 10 mins followed by agonist addition by Fluo-4-AM dye-based FLIPR assay; type: cell-based
[18] = Plasma concentration in Sprague-Dawley rat heart failure-induced pulmonary edema model at 0.26 mg/kg, iv bolus loading dose followed by 0.2 ug/kg/min, iv continuous infusion dose for 60 mins; type: ADME, organism-based
[19] = Plasma concentration in Sprague-Dawley rat heart failure-induced pulmonary edema model at 0.09 mg/kg, iv bolus loading dose followed by 0.07 ug/kg/min, iv continuous infusion dose for 60 mins; type: ADME, organism-based
Rattus norvegicus [20] = assay: (§1) Reversal of heart failure-induced pulmonary edema in Sprague-Dawley rat assessed as inhibition of GSK1016790A-induced increase in lung wet weight to body weight ratio at 0.09 to 0.78 mg/kg, iv bolus loading dose followed by 0.07 to 0.6 ug/kg/min, iv continuous infusion dose for 60 mins prior to agonist administration; type: functional, organism-based
Method in brief: (§2)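 Rats given vehicle or antagonist by i.v. infusion, then agonist GSK1016790A i.v. at 10 µg/kg/min for 10 min (100 µg/kg total). Edema scored as wet lung weight/body weight ratio against naïve animals; inhibition computed from the agonist response; mean ± SEM.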

Rattus norvegicus [21] = assay: as §1, with “0.26” for “0.09 to 0.78”, “0.2” for “0.07 to 0.6”, “administration relative to control” for “administration”; type: functional; method in brief: as §2
[22] = Fraction unbound in Sprague-Dawley rat heart failure-induced pulmonary edema model at 0.09 to 0.78 mg/kg, iv bolus loading dose followed by 0.07 to 0.6 ug/kg/min, iv continuous infusion dose for 60 mins; type: ADME, organism-based; conditions: in vivo
[23] = Plasma concentration in Sprague-Dawley rat heart failure-induced pulmonary edema model at 0.78 mg/kg, iv bolus loading dose followed by 0.6 ug/kg/min, iv continuous infusion dose for 60 mins; type: ADME, organism-based
[24] = Metabolic stability in rat liver microsomes assessed as parent compound remaining after 30 mins; type: ADME, Microsome; conditions: read-out: Stability
Method in brief: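 Rat liver microsomes incubated 30 min with glutathione for trapping; parent remaining measured.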

[25] = Permeability of the compound by PAMPA; type: ADME; conditions: read-out: permeability
[26] = biological target: T2, Transient receptor potential cation channel subfamily V member 4; assay: Antagonist activity at TRPV4 (unknown origin)

T2 sequence (Q9HBA0 whole entry): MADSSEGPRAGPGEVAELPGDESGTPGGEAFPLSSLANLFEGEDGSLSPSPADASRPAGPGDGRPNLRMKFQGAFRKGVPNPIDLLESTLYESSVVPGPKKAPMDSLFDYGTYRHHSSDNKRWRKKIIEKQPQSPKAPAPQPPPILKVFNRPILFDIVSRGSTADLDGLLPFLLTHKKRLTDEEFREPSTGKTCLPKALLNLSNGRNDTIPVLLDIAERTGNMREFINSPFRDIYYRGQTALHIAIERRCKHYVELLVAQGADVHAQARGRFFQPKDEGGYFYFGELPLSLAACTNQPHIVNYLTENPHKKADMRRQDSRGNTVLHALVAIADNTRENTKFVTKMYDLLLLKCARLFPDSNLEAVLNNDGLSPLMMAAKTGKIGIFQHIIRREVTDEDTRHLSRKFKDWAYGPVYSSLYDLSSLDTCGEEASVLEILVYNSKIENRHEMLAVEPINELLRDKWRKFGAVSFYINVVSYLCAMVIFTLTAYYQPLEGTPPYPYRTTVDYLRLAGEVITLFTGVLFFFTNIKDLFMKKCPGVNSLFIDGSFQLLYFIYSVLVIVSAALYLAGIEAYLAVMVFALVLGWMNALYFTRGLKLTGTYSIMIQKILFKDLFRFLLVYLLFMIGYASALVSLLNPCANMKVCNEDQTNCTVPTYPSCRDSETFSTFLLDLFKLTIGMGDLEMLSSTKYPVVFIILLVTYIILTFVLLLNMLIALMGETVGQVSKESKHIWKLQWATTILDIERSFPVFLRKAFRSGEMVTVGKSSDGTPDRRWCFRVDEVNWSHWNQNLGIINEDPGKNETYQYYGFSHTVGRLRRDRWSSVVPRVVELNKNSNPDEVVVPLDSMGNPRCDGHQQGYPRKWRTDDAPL
T1 sequence (P08684 whole entry): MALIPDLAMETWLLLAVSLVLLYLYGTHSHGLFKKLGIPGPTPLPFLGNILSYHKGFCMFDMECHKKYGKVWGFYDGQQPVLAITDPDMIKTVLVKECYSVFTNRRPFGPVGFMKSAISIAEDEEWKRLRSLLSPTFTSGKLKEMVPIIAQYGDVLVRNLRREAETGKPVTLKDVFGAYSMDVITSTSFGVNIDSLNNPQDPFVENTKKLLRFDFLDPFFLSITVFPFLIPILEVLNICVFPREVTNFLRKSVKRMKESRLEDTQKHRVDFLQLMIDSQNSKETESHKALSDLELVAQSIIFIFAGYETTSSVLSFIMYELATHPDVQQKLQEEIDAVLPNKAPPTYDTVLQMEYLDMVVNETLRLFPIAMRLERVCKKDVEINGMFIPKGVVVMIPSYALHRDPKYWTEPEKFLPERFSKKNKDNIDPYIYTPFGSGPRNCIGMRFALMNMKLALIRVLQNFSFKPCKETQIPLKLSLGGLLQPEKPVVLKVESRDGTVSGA
Sequence of Voltage-gated inwardly rectifying potassium channel KCNH2 (Q12809 whole entry): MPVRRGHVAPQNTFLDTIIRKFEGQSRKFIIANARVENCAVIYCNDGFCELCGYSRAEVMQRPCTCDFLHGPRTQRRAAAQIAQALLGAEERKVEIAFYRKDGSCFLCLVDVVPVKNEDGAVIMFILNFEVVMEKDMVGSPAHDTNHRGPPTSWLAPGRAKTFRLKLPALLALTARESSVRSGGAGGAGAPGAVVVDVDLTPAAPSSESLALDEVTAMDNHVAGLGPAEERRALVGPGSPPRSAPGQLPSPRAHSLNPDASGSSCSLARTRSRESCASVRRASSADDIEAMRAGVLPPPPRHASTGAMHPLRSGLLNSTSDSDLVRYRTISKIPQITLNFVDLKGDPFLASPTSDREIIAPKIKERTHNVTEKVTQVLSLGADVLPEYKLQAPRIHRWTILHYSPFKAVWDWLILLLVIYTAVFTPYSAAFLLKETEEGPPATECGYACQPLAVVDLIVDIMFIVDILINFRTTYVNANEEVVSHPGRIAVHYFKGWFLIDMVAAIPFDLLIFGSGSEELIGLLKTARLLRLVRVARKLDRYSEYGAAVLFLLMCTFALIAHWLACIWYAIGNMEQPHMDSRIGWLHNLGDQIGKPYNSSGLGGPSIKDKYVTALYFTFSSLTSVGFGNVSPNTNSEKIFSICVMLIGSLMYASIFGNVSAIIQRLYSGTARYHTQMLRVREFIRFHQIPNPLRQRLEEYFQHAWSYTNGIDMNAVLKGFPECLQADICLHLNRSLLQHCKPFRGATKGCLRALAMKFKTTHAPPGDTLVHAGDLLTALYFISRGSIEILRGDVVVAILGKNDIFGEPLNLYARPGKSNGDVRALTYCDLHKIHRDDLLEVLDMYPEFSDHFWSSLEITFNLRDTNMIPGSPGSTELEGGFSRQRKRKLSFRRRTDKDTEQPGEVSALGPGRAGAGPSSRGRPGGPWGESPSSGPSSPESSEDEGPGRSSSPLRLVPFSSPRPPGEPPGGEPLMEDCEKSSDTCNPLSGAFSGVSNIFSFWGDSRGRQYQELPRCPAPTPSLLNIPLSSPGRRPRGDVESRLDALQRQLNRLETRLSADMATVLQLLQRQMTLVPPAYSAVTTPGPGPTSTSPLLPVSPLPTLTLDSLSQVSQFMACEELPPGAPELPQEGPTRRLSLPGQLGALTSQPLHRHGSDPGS
Sequence of Transient receptor potential cation channel subfamily V member 4 (Rattus norvegicus, UniProt Q9ERZ8) (Q9ERZ8 whole entry, the tested form may be a part): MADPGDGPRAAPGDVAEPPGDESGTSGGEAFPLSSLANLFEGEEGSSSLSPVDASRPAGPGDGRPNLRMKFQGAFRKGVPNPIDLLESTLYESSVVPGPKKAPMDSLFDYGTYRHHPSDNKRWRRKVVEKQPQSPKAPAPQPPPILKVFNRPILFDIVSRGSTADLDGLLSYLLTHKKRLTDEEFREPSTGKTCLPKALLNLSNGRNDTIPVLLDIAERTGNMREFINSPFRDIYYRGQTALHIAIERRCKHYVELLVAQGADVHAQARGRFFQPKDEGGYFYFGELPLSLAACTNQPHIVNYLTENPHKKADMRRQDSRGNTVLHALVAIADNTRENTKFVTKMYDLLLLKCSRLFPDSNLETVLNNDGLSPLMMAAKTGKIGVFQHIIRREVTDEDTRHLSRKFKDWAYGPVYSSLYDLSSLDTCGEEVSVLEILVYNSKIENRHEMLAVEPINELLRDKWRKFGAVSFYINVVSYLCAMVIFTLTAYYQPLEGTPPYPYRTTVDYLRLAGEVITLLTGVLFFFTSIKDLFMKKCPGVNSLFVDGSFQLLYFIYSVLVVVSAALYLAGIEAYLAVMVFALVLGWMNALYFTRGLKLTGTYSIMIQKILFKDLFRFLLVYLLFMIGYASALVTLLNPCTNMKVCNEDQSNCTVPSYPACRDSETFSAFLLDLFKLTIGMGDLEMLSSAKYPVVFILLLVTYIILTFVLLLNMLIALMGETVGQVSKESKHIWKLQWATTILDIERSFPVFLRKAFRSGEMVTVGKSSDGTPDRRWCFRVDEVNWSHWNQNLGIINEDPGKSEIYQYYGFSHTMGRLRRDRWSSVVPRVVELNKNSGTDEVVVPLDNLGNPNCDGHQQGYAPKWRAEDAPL

Compound	CL free [1] [mL/min/kg]	Vd [4] [L/kg]	bioavailability [6] [%]	MRT [11] [h]	clearance [12] [mL/min/kg]	IC50 [13] [nM]	IC50 [14] [nM]	further results
N#Cc1ccc(S(=O)(=O)N2C[C@H](S(=O)(=O)c3ccc(Cl)cn3)[C@](O)(CN)C2)c(Cl)c1	3.8	1.3	64	1.9	12	0.5		solubility kinetic [2]: 500 µM (≈ 246 µg/mL); TDI (Cytochrome P450 3A4 [3]): Not Active; IC50 (Cytochrome P450 3A4 [5]): 300 nM; pMED (HepG2 [7]): < 4; CHI [8]: 42; IC50 [9]: 8000 nM; ΔCHI [10]: -2.2
N#Cc1ccc(S(=O)(=O)[C@@H]2CN(S(=O)(=O)c3ccc(Cl)cc3Cl)C[C@@]2(O)CO)cc1							1590	
N#Cc1ccc(S(=O)(=O)N2C[C@H](S(=O)(=O)c3ccc(Cl)cc3)[C@](O)(CN)C2)c(Cl)c1	2.7	4	22	5.7	12			pMED (HepG2 [7]): 4.7; Activity (HepG2 [15]): 425%
O=C(NC1(c2ccccc2)CC1)c1c(CN2CCC(N3CCCCC3)CC2)c(-c2cccc(C(F)(F)F)c2)nc2cc(Br)ccc12								IC50 [16]: 50 nM
N#Cc1ccc(S(=O)(=O)N2C[C@H](S(=O)(=O)c3ccc(Cl)cn3)[C@@](O)(CN)C2)c(Cl)c1	1.7	0.2	56	2.2	1.7	0.5		solubility kinetic [2]: 500 µM (≈ 246 µg/mL); IC50 [17]: 1 nM; concentration at 1 h [18]: 2100 nM; TDI (Cytochrome P450 3A4 [3]): Not Active; IC50 (Cytochrome P450 3A4 [5]): 4000 nM; concentration at 1 h [19]: 400 nM; fIC50 (Rattus norvegicus [20]): 8.5 nM; IC50 (Rattus norvegicus [20]; Rattus norvegicus, Sprague-Dawley): 611 nM; pMED (HepG2 [7]): < 4; CHI [8]: 36; IC50 [9]: 8000 nM; ΔCHI [10]: 3.7; inhibition (INH) (Rattus norvegicus [21]): 88%; fraction unbound at 1 h [22]: 0.014; concentration at 1 h [23]: 4500 nM
N#Cc1ccc(S(=O)(=O)[C@H]2CN(S(=O)(=O)c3ccc(Cl)cc3Cl)C[C@@]2(O)CO)cc1	9	2.3	100	1.7	25		7.9	remaining at 0.5 h [24]: 89%; Papp [25]: 45 ×10⁻⁶ cm/s
N#Cc1ccc(O[C@H]2CN(S(=O)(=O)c3ccc(Cl)cc3Cl)C[C@@H]2O)cc1							32	
N#Cc1ccc(S(=O)(=O)[C@H]2CN(S(=O)(=O)c3ccc(C#N)cc3Cl)C[C@@]2(O)CO)cc1	4	2.2	15	1	35	3.2		solubility kinetic [2]: 400 µM (≈ 193 µg/mL); Papp [25]: 35 ×10⁻⁶ cm/s
N#Cc1ccc(S(=O)(=O)[C@H]2CN(S(=O)(=O)c3ccc(Cl)cc3Cl)C[C@@H]2O)cc1	30	1.1	100	2	9		25	Papp [25]: 78 ×10⁻⁶ cm/s
N#Cc1ccc(S(=O)(=O)N2C[C@H](S(=O)(=O)c3ccc(Cl)cc3)[C@](O)(CO)C2)cn1	1.2	4.1	62	3	22	631		
N#Cc1ccc(S(=O)(=O)N2C[C@H](S(=O)(=O)c3ccc(Cl)cn3)[C@](O)(CO)C2)c(Cl)c1	11	2	62	1.4	23			
N#Cc1ccc(S(=O)(=O)[C@H]2CN(S(=O)(=O)c3ccc(Cl)cc3Cl)C[C@@]2(O)CO)cc1F	14	1.2	51	0.8	25	2		remaining at 0.5 h [24]: 46%
N#Cc1ccc(S(=O)(=O)[C@H]2CN(S(=O)(=O)c3ccc(Cl)cc3Cl)C[C@]2(O)CO)cc1							50	
CC(C)(C)c1cc(N2C[C@@]3(CCC[C@](C)(Cn4cnc5ccc(C#N)cc54)C3)OC2=O)no1								IC50 [26]: 7.5 nM
N#Cc1ccc(S(=O)(=O)[C@H]2CN(S(=O)(=O)c3ccc(Cl)cc3C#N)C[C@@]2(O)CO)cc1	7	2.6	25	0.5	82	2		solubility kinetic [2]: 380 µM (≈ 183 µg/mL)
N#Cc1ccc(S(=O)(=O)N2C[C@H](S(=O)(=O)c3ccc(Cl)cc3)[C@](O)(CO)C2)c(C(F)(F)F)n1	66	3.6	8	0.2	310	20		
N#Cc1ccc(S(=O)(=O)N2C[C@H](S(=N)(=O)c3ccc(Cl)cc3)[C@](O)(CO)C2)c(Cl)c1 (some centres undefined)	4.8	3.2	38	1	52	20		
N#Cc1ccc(S(=N)(=O)N2C[C@H](S(=O)(=O)c3ccc(Cl)cc3)[C@](O)(CO)C2)c(Cl)c1 (some centres undefined)	8.9	2.7	80	0.9	48	40		
N#Cc1ccc(O[C@H]2CN(S(=O)(=O)c3ccc(Cl)cc3Cl)C[C@@]2(O)CO)cc1	15	2.4	46	0.6	74			Papp [25]: 37 ×10⁻⁶ cm/s
N#Cc1ccc(S(=O)(=O)[C@@H]2CN(S(=O)(=O)c3ccc(Cl)cc3Cl)C[C@]2(O)CO)cc1							159	
